# The list is not random: actives were taken first. Their share in the collection is about 4.5%.
# TAAR1 agonist: human TAAR1 agonism. Q96RJ0. CHO RD-HGA16 TAAR1, Fluo-8 calcium fluorescence; vehicle wells 0%, saturating PEA agonist 100%. activation, % at 3 µM. 360,000 compounds, 0.99% hits. AID 624467;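 active means activation above the mean activation of all test compounds in the run plus 3 SD, cut at about 38% in these data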
# Target sequence (Q96RJ0 whole entry, looked up): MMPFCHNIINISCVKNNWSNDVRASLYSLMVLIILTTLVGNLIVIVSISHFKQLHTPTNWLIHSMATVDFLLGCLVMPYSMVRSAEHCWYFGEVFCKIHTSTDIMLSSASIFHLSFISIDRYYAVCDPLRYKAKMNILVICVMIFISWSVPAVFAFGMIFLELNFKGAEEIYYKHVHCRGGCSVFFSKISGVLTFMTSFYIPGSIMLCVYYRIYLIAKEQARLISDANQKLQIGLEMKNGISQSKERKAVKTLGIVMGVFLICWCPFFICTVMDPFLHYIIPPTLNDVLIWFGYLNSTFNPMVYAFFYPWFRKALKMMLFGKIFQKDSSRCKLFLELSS
#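 Test system: RD-HGA16 (CHO) cells co-expressing Gα16 and hTAAR1 / Benchmarks: DMSO vehicle as 0%, PEA at EC100 as 100% / Repeats: no replicates (n 1) / Measure: % activation from peak over basal fluorescence ratio, DMSO-to-PEA scaled / Timing: 17-24 h plating, Fluo-8 75 min 37 °C, 30 min RT / Technique: kinetic Fluo-8 calcium fluorescence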
# CHO parental Ca: counter-screen for OX1R antagonists: effect in parental CHO cells; parental CHO-K1, ATP-induced calcium, Fluo-8 fluorescence; inhibition, % at 5.6 µM; 330,000 compounds, 0.63% hits;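 active means inhibition above that plate's mean sample inhibition plus 3 SD, cut at about 26% in these data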;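 further: 0% = ATP-challenged DMSO wells and 100% = DMSO wells without ATP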
#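 material = parental CHO cells | also added = ATP as calcium-mobilizing challenge | dosing = single point at 5.6 µM | detection = intracellular calcium via Fluo-8 no-wash fluorescent dye | read-out = % inhibition | benchmarks = low control ATP plus DMSO, high control DMSO only | repeats = one well per compound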
# TAAR1 antag: human TAAR1 antagonism; CHO RD-HGA16 TAAR1, Fluo-8 calcium fluorescence, antagonist; 360,000 compounds, 1.5% hits; Q96RJ0; inhibition, % at 3 µM;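 active means inhibition above a per-plate cutoff, the mean inhibition of test compounds on that plate plus 3 SD, cut at about 49% in these data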;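 further: 0% = DMSO plus EC80 beta-PEA response and 100% = DMSO alone without agonist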
#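 System: CHO RD-HGA16 cells bearing hTAAR1. Reagent: EC80 β-phenethylamine stimulus. Schedule: seeding 17-24 h prior, 75-min 37 °C, 30-min RT dye loading. Signal: Fluo-8 intracellular calcium dye fluorescence, real-time kinetic reads. Read-out: % inhibition from peak post-agonist over basal fluorescence ratio. Benchmarks: vehicle wells and EC80 agonist wells. Replicates: n of 1.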
# GPR7 antag: human neuropeptides B/W receptor 1 antagonism. GPR7-expressing cells, fluorescence antagonist assay. inhibition, % at 4.4 µM. 290,000 compounds, 1.1% hits; in the data active means inhibition above about 16%, passing the limit was not always enough;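 further: cells stimulated with the agonist NPW; 0% = agonist with vehicle and 100% = vehicle without agonist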
# Target sequence (P48145 whole entry, looked up): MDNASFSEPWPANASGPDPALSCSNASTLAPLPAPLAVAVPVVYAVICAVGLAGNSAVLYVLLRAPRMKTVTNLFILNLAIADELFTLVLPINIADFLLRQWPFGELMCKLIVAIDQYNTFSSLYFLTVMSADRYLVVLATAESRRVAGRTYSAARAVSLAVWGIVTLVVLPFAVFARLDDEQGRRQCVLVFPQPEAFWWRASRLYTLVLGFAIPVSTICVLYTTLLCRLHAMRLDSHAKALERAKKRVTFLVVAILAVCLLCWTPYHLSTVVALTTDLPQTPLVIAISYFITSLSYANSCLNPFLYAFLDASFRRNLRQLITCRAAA
# OX1R antag-1: blocks the human orexin 1 receptor; O43613; CHO/OX1R cells, Fluo-8 calcium fluorescence, orexin A; inhibition, % at 5 µM; 330,000 compounds, 0.43% hits; AID 434989;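 active means inhibition above its plate's threshold, mean inhibition of all tested compounds on the plate plus 3 SD, cut at about 37% in these data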;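 further: 0% = orexin A challenge wells and 100% = SB-334867-A antagonist wells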
# OX1R antag-2: antagonists of human orexin 1 receptor (OX1R); AID 485270; OX1R-expressing cells, FRET antagonist read-out; O43613; inhibition, % at 6.6 µM; 330,000 compounds, 1.8% hits; in the data active means inhibition mostly above about 38%, no sharp cut-off; inactive means mostly below about 40%;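 further: 0% = agonist challenge alone and 100% = reference antagonist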
# Active calls of the source: *; · = not tested or not shown.
SMILES,TAAR1 agonist,CHO parental Ca,TAAR1 antag,GPR7 antag,OX1R antag-1,OX1R antag-2
CCCCN(CCCC)S(=O)(=O)c1ccc(NC(=O)Cc2cccs2)cc1,11,10,46,9,3,8
COc1cc(/C=C/C(=O)OCC(=O)c2ccc(OC(F)F)cc2)ccc1O,30,9,61*,·,27,24
COc1ccc(OC)c(NC(=O)CS(=O)(=O)Cc2nc(-c3ccccc3C)oc2C)c1,0,-20,-9,-1,2,72*
O=C(CCc1c[nH]c2ccccc12)NCC1CCCO1 (centres undefined),1,-6,16,-11,-6,27
O=C(NCc1ccco1)c1nc2nc(-c3cccs3)cc(C(F)(F)F)n2n1,-2,-20,-3,-13,-25,70*
O=[N+]([O-])c1ccc(C2=NN(c3ccccc3)C(c3ccco3)C2)cc1 (centres undefined),89*,·,61*,24*,·,·
O=C(NC(NC(=S)Nc1ccc(Cl)cc1Cl)C(Cl)(Cl)Cl)c1cccc([N+](=O)[O-])c1 (centres undefined),15,41*,-10,27,42*,26
C[C@@H]1CN([C@H](C)CO)C(=O)c2cc(NS(=O)(=O)c3ccccc3)ccc2O[C@@H](C)CCCCO[C@@H]1CN(C)Cc1ccc(Cl)c(Cl)c1,8,·,-33,·,·,·
COc1cccc(NC(=O)CN(C)C(=O)c2ccccc2Sc2ccccc2C#N)c1,7,-14,17,·,24,39*
COc1ccc(NS(=O)(=O)c2cc(N/C(=N\S(=O)(=O)c3ccccc3)c3ccc(F)cc3)ccc2Cl)cc1,15,-5,12,34*,6,7
Cc1nnc(Sc2cc(NCCCO)c([N+](=O)[O-])c3nonc23)s1,1,·,7,16,·,·
NC(=O)c1ccsc1NC(=O)COC(=O)/C=C/c1ccc([N+](=O)[O-])cc1,8,-5,36,3,-4,9
O=[N+]([O-])c1ccc2nc(/C=C/c3ccc(Cl)cc3)[nH]c2c1,4,29*,53*,13,13,77*
Cc1cc(C)c2c(=O)n3c(nc2c1)C(CC(C)C)NC(=O)c1cccnc1-3 (centres undefined),-1,·,-17,·,·,·
CCCCC1O[C@@H](C)[C@@H]2CN3CCc4c([nH]c5ccccc45)[C@@H]3C[C@@H]2N1C (some centres undefined),2,·,-23,·,·,·
CN1C(=O)C(Cc2cnc[nH]2)NC1=S (centres undefined),1,1,-20,-13,5,-3
CCOCCCNC(=O)CN1C(=O)/C(=C/c2ccccc2C)Sc2ccccc21,2,-12,5,-7,-5,12
COC(=O)c1ccc(OC(=O)C23CCC(C)(C(=O)O2)C3(C)C)cc1 (centres undefined),4,-3,-16,-1,-1,21
O=C(Nc1nc2ccccc2s1)C1CCCN1S(=O)(=O)c1ccc(Cl)cc1 (centres undefined),4,-25,-14,-12,0,54*
Cn1nc(C(=O)NCc2ccc(F)cc2)c2ccccc2c1=O,5,-13,-4,2,-28,15
CN1CCN(C(=O)c2cnn3c2NC(c2ccccc2)CC3C(F)(F)F)CC1 (centres undefined),1,-10,-27,6,-11,20
O=C(c1[nH]c(C(F)(F)F)nc1-c1ccccc1)N1CCCCC1,2,·,-4,·,·,·
C=C(C)Cn1c(SCC(=O)O)nc2c1c(=O)[nH]c(=O)n2C,0,-1,-7,2,-5,14
CCN1C(=O)[C@@H]2[C@@H](c3ccc(-c4ccc(C(C)=O)cc4)c(OC)c3)N3CCC[C@@]3(C(=O)OC)[C@@H]2C1=O,1,-14,12,·,-16,7
COc1cc(NC(=O)c2ccc3c(c2)OCO3)c2ncccc2c1,7,-12,6,-6,-5,67*
SMILES,TAAR1 agonist,CHO parental Ca,TAAR1 antag,GPR7 antag,OX1R antag-1,OX1R antag-2
N/C(=N\OC(=O)c1cccc2ccccc12)c1cccnc1,1,-25,-1,10,-26,53*
C=CCn1c(C(C)NC(=O)CCC)nc2ccccc21 (centres undefined),7,4,-16,20*,-1,10
CC(C)(C)C(=O)CN1C(=O)NC2(CCCc3ccccc32)C1=O (centres undefined),8,-10,-17,-5,-23,9
CC(C)(C)c1nc(NC(=O)Nc2ccccc2)sc1Br,10,47*,24,32*,60*,24
CCOC(=O)C1(CCOc2ccccc2)CCN(Cc2ccc(O)c(OCC)c2)CC1,6,-10,0,1,-28,9
COc1ccc(/C=N/Nc2ncnc(Cl)c2N)cc1OC,0,-3,2,-8,-4,56*
O=C(O)c1ccc(-c2sc(Nc3ccccc3)n[n+]2-c2ccc(F)cc2)cc1,·,-12,·,2,8,5
CCCc1c(-c2ccc(Cl)cc2)ncn1Cc1ccccc1OC,4,·,-2,·,·,·
CC1(C)CC(NS(=O)(=O)c2ccc(S(N)(=O)=O)cc2)CC(C)(C)N1,-1,2,-5,-9,-3,-1
CC1=C/C(=C\C=C(C#N)C#N)N(C)c2ccccc21,20,33*,17,7,44*,21
CCN(CC1COc2ccccc2O1)S(=O)(=O)c1ccc(C)cc1 (centres undefined),-2,-19,-4,-2,-21,15
Cc1cc(N2CCCC2=O)cc(C)c1S(=O)(=O)NCCOc1ccc(C(C)(C)C)cc1,8,41*,41,-2,67*,70*
CCOC(=O)c1ccc(-c2ccc3oc(-c4ccsc4)cc(=O)c3c2)cc1F,10,-10,-7,·,-31,8
COc1ccccc1CC(=O)O/N=C(\N)Cc1cccc2ccccc12,75*,-7,41,-8,-33,1
COc1c(-c2ccc([N+](=O)[O-])cc2[N+](=O)[O-])c(=O)n(C)c(=O)n1C,-1,-4,0,-13,-14,51*
Cc1cccc(C)c1Nc1nnc(SCc2cc([N+](=O)[O-])cc3c2OCOC3)s1,2,-13,13,2,-5,14
CC(C)c1[nH]nc2c1C(c1cccc(C(F)(F)F)c1)NC2=O (centres undefined),5,·,-13,·,·,·
Cn1cnnc1SCC(=O)Nc1ncc([N+](=O)[O-])s1,2,6,-7,·,-5,35*
COc1ccc(CCN2C(=S)N(C)C(=O)C2CC(=O)Nc2ccc(OC)cc2)cc1 (centres undefined),13,-11,26,5,-2,6
COc1ccc(CN(C)C(=O)c2cccc(Oc3ccccc3)c2)c(OC)c1OC,11,-23,54*,2,-16,13
NC(=O)c1ccc(NCCc2cccs2)cc1,15,·,-21,·,·,·
COC(=O)c1ccc(N2CCOCC2)c(NC(=O)Nc2cccc(OC)c2)c1,2,1,6,5,-20,9
